Blank lines part the entries; values can stand above or below the compound they belong to.
Experiments:
Assay type in all cases: ADME, organism-based, Macaca mulatta
[1] = Drug level in normal rhesus monkey white matter assessed as standard uptake value at 81.2 MBq, iv after 37.5 mins by microPET; details: in vivo, 0.625 h
[2] = Drug level in normal rhesus monkey white matter assessed as standard uptake value at 81.2 MBq, iv after 8 mins by microPET; details: in vivo
[3] = Drug level in normal rhesus monkey pons assessed as standard uptake value at 81.2 MBq, iv after 175 mins by microPET; details: in vivo
[4] = Drug level in normal rhesus monkey cerebellum assessed as standard uptake value at 81.2 MBq, iv after 145 mins by microPET; details: in vivo
Summary of the method: (§1)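 One normal rhesus monkey, each tracer given iv via the vena saphena (81.2, 96.3 or 109.4 MBq), with 1 day between tracer injections. Dynamic brain μPET over 180 min used frames of 5 × 60 s, 5 × 120 s, 9 × 300 s and 12 × 600 s. Images were reconstructed by filtered back projection with a RAMP filter. Regional time-activity curves were expressed as SUV.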

[5] = Drug level in normal rhesus monkey white matter assessed as standard uptake value at 81.2 MBq, iv after 145 mins by microPET; details: in vivo
[6] = Drug level in normal rhesus monkey pons assessed as standard uptake value at 81.2 MBq, iv after 155 mins by microPET; details: in vivo
[7] = Drug level in normal rhesus monkey white matter assessed as standard uptake value at 81.2 MBq, iv after 2.5 mins by microPET; details: in vivo
[8] = Drug level in normal rhesus monkey pons assessed as standard uptake value at 81.2 MBq, iv after 22.5 mins by microPET; details: in vivo, 0.375 h
[9] = Drug level in normal rhesus monkey frontal cortex assessed as standard uptake value at 81.2 MBq, iv after 3.5 mins by microPET; details: in vivo
[10] = Drug level in normal rhesus monkey pons assessed as standard uptake value at 81.2 MBq, iv after 6 mins by microPET; details: in vivo, 0.1 h
[11] = Drug level in normal rhesus monkey pons assessed as standard uptake value at 96.3 MBq, iv after 47.5 mins by microPET; details: in vivo
[12] = Drug level in normal rhesus monkey cerebellum assessed as standard uptake value at 96.3 MBq, iv after 52.5 mins by microPET; details: in vivo, 0.875 h; summary of the method: as §1
[13] = Drug level in normal rhesus monkey cerebellum assessed as standard uptake value at 96.3 MBq, iv after 135 mins by microPET; details: in vivo, 2.25 h; summary of the method: as §1
[14] = Drug level in normal rhesus monkey white matter assessed as standard uptake value at 96.3 MBq, iv after 75 mins by microPET; details: in vivo, 1.25 h
[15] = Drug level in normal rhesus monkey parietal cortex assessed as standard uptake value at 96.3 MBq, iv after 105 mins by microPET; details: in vivo, 1.75 h
[16] = Drug level in normal rhesus monkey cerebellum assessed as standard uptake value at 96.3 MBq, iv after 125 mins by microPET; details: in vivo; summary of the method: as §1
[17] = Drug level in normal rhesus monkey frontal cortex assessed as standard uptake value at 96.3 MBq, iv after 32.5 mins by microPET; details: in vivo
[18] = Drug level in normal rhesus monkey cerebellum assessed as standard uptake value at 109.4 MBq, iv after 129 mins by microPET; details: in vivo, 2.15 h
[19] = Drug level in normal rhesus monkey frontal cortex assessed as standard uptake value at 109.4 MBq, iv after 3.5 mins by microPET; details: in vivo; summary of the method: as §1
[20] = Drug level in normal rhesus monkey cerebellum assessed as standard uptake value at 109.4 MBq, iv after 22.5 mins by microPET; details: in vivo, 0.375 h
Summary of the method: (§2)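 One normal rhesus monkey received each tracer via the vena saphena, with 1 day between injections. Dynamic μPET ran 180 min for 18F tracers (5×60 s, 5×120 s, 9×300 s, 12×600 s) and 90 min for the 11C tracer (5×60 s, 5×120 s, 9×300 s, 3×600 s). Filtered back-projection reconstruction (RAMP filter) was used. Time-activity curves were drawn to give regional SUV.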

[21] = Drug level in normal rhesus monkey parietal cortex assessed as standard uptake value at 109.4 MBq, iv after 4.5 mins by microPET; details: in vivo, 0.075 h
[22] = Drug level in normal rhesus monkey pons assessed as standard uptake value at 109.4 MBq, iv after 87 mins by microPET; details: in vivo, 1.45 h
[23] = Drug level in normal rhesus monkey parietal cortex assessed as standard uptake value at 109.4 MBq, iv after 123 mins by microPET; details: in vivo, 2.05 h
[24] = Drug level in normal rhesus monkey thalamus assessed as standard uptake value at 109.4 MBq, iv after 0.875 mins by microPET; details: in vivo, 52 s
[25] = Drug level in normal rhesus monkey thalamus assessed as standard uptake value at 109.4 MBq, iv after 32.5 mins by microPET; details: in vivo
[26] = Drug level in normal rhesus monkey white matter assessed as standard uptake value at 109.4 MBq, iv after 87 mins by microPET; details: in vivo, 1.45 h
[27] = Drug level in normal rhesus monkey thalamus assessed as standard uptake value at 109.4 MBq, iv after 0.375 mins by microPET; details: in vivo, 22 s
[28] = Drug level in normal rhesus monkey pons assessed as standard uptake value at 152.9 MBq, iv after 65 mins by microPET; details: in vivo
[29] = Drug level in normal rhesus monkey cerebellum assessed as standard uptake value at 152.9 MBq, iv after 3.5 mins by microPET; details: in vivo; summary of the method: as §2
[30] = Drug level in normal rhesus monkey frontal cortex assessed as standard uptake value at 152.9 MBq, iv after 65 mins by microPET; details: in vivo
Summary of the method: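 Single normal rhesus monkey; tracer given iv via the vena saphena, 1 day apart from the other tracer injections. Dynamic μPET ran 90 min (5×60 s, 5×120 s, 9×300 s, 3×600 s). Images were reconstructed by filtered back projection with a RAMP filter. Regional time-activity curves were expressed as SUV.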

[31] = Drug level in normal rhesus monkey thalamus assessed as standard uptake value at 152.9 MBq, iv after 0.5 mins by microPET; details: in vivo
[32] = Drug level in normal rhesus monkey thalamus assessed as standard uptake value at 152.9 MBq, iv after 4.5 mins by microPET; details: in vivo, 0.075 h
[33] = Drug level in normal rhesus monkey pons assessed as standard uptake value at 152.9 MBq, iv after 10 mins by microPET; details: in vivo
[34] = Drug level in normal rhesus monkey pons assessed as standard uptake value at 152.9 MBq, iv after 2.5 mins by microPET; details: in vivo
[35] = Drug level in normal rhesus monkey white matter assessed as standard uptake value at 152.9 MBq, iv after 17.5 mins by microPET; details: in vivo
[36] = Drug level in normal rhesus monkey white matter assessed as standard uptake value at 152.9 MBq, iv after 22.5 mins by microPET; details: in vivo, 0.375 h
[37] = Drug level in normal rhesus monkey thalamus assessed as standard uptake value at 152.9 MBq, iv after 17.5 mins by microPET; details: in vivo

SUV [1]: 3.78
SUV [2]: 3.412
SUV [3]: 5.471
SUV [4]: 1.602
SUV [5]: 3.888
SUV [6]: 5.431
SUV [7]: 2.607
SUV [8]: 5.688
SUV [9]: 5.355
SUV [10]: 4.164
SMILES: CNc1ccc2nc(-c3ccc([18F])cc3)sc2c1

SUV [11]: 1.84
SUV [12]: 1.25
SUV [13]: 0.94
SUV [14]: 1.5
SUV [15]: 1.35
SUV [16]: 0.9
SUV [17]: 2.14
SMILES: CN(C)c1ccc2nc(-c3ccc([18F])cc3)sc2c1

SUV [18]: 2.36
SUV [19]: 4.99
SUV [20]: 4.4
SUV [21]: 5.12
SUV [22]: 4.84
SUV [23]: 3.56
SUV [24]: 2.43
SUV [25]: 5.59
SUV [26]: 3.65
SUV [27]: 0.41
SMILES: Nc1ccc2nc(-c3ccc([18F])cc3)sc2c1

SUV [28]: 0.852
SUV [29]: 2.17
SUV [30]: 0.653
SUV [31]: 0.038
SUV [32]: 2.075
SUV [33]: 2.036
SUV [34]: 1.05
SUV [35]: 1.328
SUV [36]: 1.229
SUV [37]: 2.159
SMILES: [11CH3]Nc1ccc(-c2nc3ccc(O)cc3s2)cc1 [PITTSBURGH COMPOUND B]

— ChEMBL document CHEMBL1154674, “Synthesis and evaluation of three 18F-labeled aminophenylbenzothiazoles as amyloid imaging agents” (J Med Chem, 2009)
